The list is not random: actives were taken first. Their share in the collection is about 1.8%.
CHRM5 agonist = human M5 muscarinic receptor agonists, primary screen, CHO-K1 cells, Fluo-8 calcium fluorescence; Muscarinic acetylcholine receptor M5 (Homo sapiens), P08912; CHO-K1 hM5 cells; 0% DMSO wells, 100% maximal acetylcholine response; actives 0.19% (n = 360,000); AID 624037, 2012; activation, % at 3 µM;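 active = activation above the run's mean over test compounds plus 3 SD, cut at about 23% in these data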;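 note: signal is peak over basal fluorescence ratio across the kinetic read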
Target sequence (P08912 whole entry, looked up): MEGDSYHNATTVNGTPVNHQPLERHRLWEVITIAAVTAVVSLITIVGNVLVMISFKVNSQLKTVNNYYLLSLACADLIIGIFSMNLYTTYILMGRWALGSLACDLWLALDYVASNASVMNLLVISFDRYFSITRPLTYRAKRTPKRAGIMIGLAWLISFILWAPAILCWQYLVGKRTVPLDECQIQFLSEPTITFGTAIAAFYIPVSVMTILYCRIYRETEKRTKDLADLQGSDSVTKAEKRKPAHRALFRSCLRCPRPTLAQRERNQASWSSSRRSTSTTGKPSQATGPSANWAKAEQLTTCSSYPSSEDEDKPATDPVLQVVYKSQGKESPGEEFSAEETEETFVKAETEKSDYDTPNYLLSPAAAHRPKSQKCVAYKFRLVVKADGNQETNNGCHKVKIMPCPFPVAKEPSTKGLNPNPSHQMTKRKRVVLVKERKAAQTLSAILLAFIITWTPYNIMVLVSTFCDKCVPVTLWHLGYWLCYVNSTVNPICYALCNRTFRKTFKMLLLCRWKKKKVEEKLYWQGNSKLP
M4 PAM = human M4 muscarinic receptor positive allosteric modulators, primary screen, CHO-K1 cells, Fluo-8 calcium fluorescence; actives 0.4% (n = 360,000); Muscarinic acetylcholine receptor M4 (Homo sapiens), P08173; CHO-K1 hM4/Gqi5, ACh EC20; 0% = ACh EC20, 100% = maximal ACh; activation, % at 3 µM;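 active = activation above its plate's cutoff, the mean activation of sample wells plus 3 SD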
CHRM4 agonist = human M4 muscarinic receptor agonists, primary screen, CHO-K1 cells, Fluo-8 calcium fluorescence. CHO-K1 hM4/Gqi5; vehicle 0%, full acetylcholine response 100%. activation, % at 3 µM. actives 0.14% (n = 360,000);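 active = activation above the run mean over all test wells plus 3 SD, cut at about 32% in these data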;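 note: peak over basal fluorescence ratio per well then scaled between controls; 0% = DMSO wells and 100% = acetylcholine at EC100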
M4 antag = human M4 muscarinic receptor antagonists, primary screen, CHO cells, Fluo-8 calcium fluorescence; Muscarinic acetylcholine receptor M4 (Homo sapiens), P08173; CHO-hM4 cells, ACh EC80; inhibition, % at 3 µM; actives 0.73% (n = 360,000);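 active = inhibition above its plate's cutoff, the mean inhibition of sample wells plus 3 SD, cut at about 27% in these data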;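 note: 0% = acetylcholine EC80 with DMSO and 100% = DMSO without agonist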
M5 antag = human M5 muscarinic receptor antagonists, primary screen, CHO cells, Fluo-8 calcium fluorescence | Muscarinic acetylcholine receptor M5 (Homo sapiens), P08912 | CHO-hM5 cells, ACh EC80 | inhibition, % at 3 µM | actives 0.59% (n = 360,000) | AID 624040, 2012;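 active = inhibition above a per-plate cutoff, the mean of that plate's test compounds plus 3 SD, cut at about 27% in these data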;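 note: 0% = acetylcholine EC80 with DMSO and 100% = DMSO without agonist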
CHRM5 PAM = human M5 muscarinic receptor positive allosteric modulators, primary screen, CHO-K1 cells, Fluo-8 calcium fluorescence; actives 0.3% (n = 360,000); activation, % at 3 µM; Muscarinic acetylcholine receptor M5 (Homo sapiens), P08912; CHO-K1 hM5, ACh EC20 PAM; 0% = ACh EC20, 100% = ACh EC100;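 active = activation above the run cutoff, the mean activation of all test compounds plus 3 SD, cut at about 18% in these data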
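system = human M5 receptor in CHO-K1 cells | compound = one concentration, 3 µM final (nominal) | schedule = Post-acetylcholine fluorescence recording 140 s | signal = Fluo-8 calcium dye fluorescence, kinetic read | benchmarks = low control EC20 acetylcholine (0%), high control EC100 acetylcholine (100%) | repeats = singlicate, one well per test compound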
Starred values were filed as active, the others as inactive.

SMILES | CHRM5 agonist | M4 PAM | CHRM4 agonist | M4 antag | M5 antag | CHRM5 PAM
CCOC(=O)CSc1nnc(NC(=O)CCc2ccccc2)s1 | -4.2 | 21.3* | 0.6 | 7.2 | -1.0 | 7.0
COc1ccccc1NC(=O)CN1C(=O)COc2ccc(C)cc21 | 6.8 | -2.4 | 4.7 | -1.8 | -1.6 | -0.1
O=C1CC(c2ccc(F)cc2)Sc2ccccc2N1 (stereo unspecified) | -1.2 | 14.4 | -1.0 | 11.4 | -3.9 | 0.9
S=c1[nH]ncn1-c1ccccn1 | -2.5 | 24.6* | 0.3 | 5.0 | -4.2 | 6.3
Cc1ccc2ccccc2c1C(O)c1ncc(-c2cccc(F)c2)[nH]1 (stereo unspecified) | 0.9 | -3.5 | 4.1 | -5.6 | 7.2 | -6.0
C/C(=N\Nc1nnc(-c2ccccc2)c(-c2ccccc2)n1)c1cccc([N+](=O)[O-])c1 | 2.8 | -2.8 | -0.4 | -6.8 | -0.5 | 1.5
Cc1cc(-c2nnc(SCC(=O)Nc3ccc(C)c(C)c3)n2N)n[nH]1 | -1.8 | 1.3 | 0.7 | 8.4 | -17.9 | 20.5*
COc1ccc(/C=C(\C#N)C(=O)Nc2ccc3[nH]c(=O)[nH]c3c2)cc1 | -0.5 | 0.0 | 0.0 | -4.8 | 23.9 | -3.8
O=C(COC(=O)c1cccs1)Nc1cccc(S(=O)(=O)N2CCCCC2)c1 | 8.6 | -3.9 | 11.8 | -14.0 | -7.3 | -11.1
O=C(Nc1ncc(Cc2ccc(SC(F)F)cc2)s1)c1ccc(OC(F)F)cc1 | 2.0 | 20.8* | 3.4 | 7.1 | 15.1 | -2.7
CCCCn1c(N)c(N(CC)C(=O)c2ccc(Cl)c(Cl)c2)c(=O)[nH]c1=O | -3.3 | -4.1 | 0.1 | 3.4 | 28.0* | -8.1
CN1/C(=C\C=C2/SC(=S)NC2=O)C(C)(C)c2ccccc21 | 51.4* | -28.6 | 65.0* | 44.5* | 57.7* | -27.6
O=C(NCCc1nnc2ccc(NCc3ccc(F)cc3)nn12)c1ccccc1 | 2.0 | 1.2 | 2.1 | -8.0 | -10.6 | 10.1
CCOc1ccc(NC(=O)Nc2cc(OCC(F)(F)F)cc(OCC(F)(F)F)c2)cc1 | 1.3 | -9.2 | 9.7 | 8.6 | 28.0* | -14.9
CC1(C)Cc2ccccc2C(c2cc3ccccc3oc2=O)=N1 | 2.2 | -1.6 | 0.8 | -0.2 | -3.4 | 15.7
Cc1csc(NC(=O)c2ccc3nc[nH]c3c2)n1 | 1.3 | -4.2 | 0.6 | -1.8 | 10.9 | -3.8
O=C(COC(=O)CNC(=O)c1ccccc1Cl)Nc1ccccc1Cl | 1.6 | 5.2 | 0.3 | 5.7 | 9.5 | 3.1
CCOC(=O)C1CCCN(C2CCN(Cc3nc(-c4ccccc4)no3)CC2)C1 (stereo unspecified) | -10.4 | -11.9 | 1.2 | 13.6 | 44.6* | -17.8
C=CCN(C(=O)c1csnn1)C(C(=O)NCc1ccccc1)c1cccs1 (stereo unspecified) | -0.4 | -2.1 | 3.9 | 1.4 | 16.3 | -5.2
O=C(Nc1cccc2ccccc12)NC1Cc2ccccc2C1 | -5.0 | -5.1 | 0.3 | 5.5 | 8.3 | -3.6
CCOc1ccccc1NC(C)C(=O)NC(=O)NC1CCCCC1 (stereo unspecified) | -2.9 | 0.3 | 0.2 | 11.3 | 2.9 | 8.8
O=C(O)c1ccc(N/N=C/c2ccc(-c3cccc(Cl)c3)o2)cc1 | 14.2 | -6.3 | 17.0 | 9.3 | -2.4 | 11.1
O=C(C1CC1)N1CCC(c2nc(-c3ccc(S(=O)(=O)N4CCCC4)cc3)no2)CC1 | -6.9 | 16.1 | 3.4 | -3.0 | 66.0* | -16.5
Cc1nn(C)c(C)c1CN(Cc1nc(CCC(C)C)no1)C(C)C | 5.8 | -5.2 | 9.6 | 9.0 | 31.6* | -20.8
O=C(/C=C/c1ccc(Cl)cc1)N1CCN(Cc2ccccc2)CC1 | -4.3 | -2.8 | 1.7 | -1.3 | 5.1 | -4.8
SMILES | CHRM5 agonist | M4 PAM | CHRM4 agonist | M4 antag | M5 antag | CHRM5 PAM
Cc1cccc(C)c1NC(=O)CS(=O)CC(=O)Nc1ccc(F)cc1F (stereo unspecified) | 1.1 | 3.3 | 1.2 | -1.1 | 0.5 | -1.7
O=C1c2ccccc2CCc2ccccc21 | -3.0 | 6.0 | -0.6 | -5.8 | 8.3 | 2.1
CCOc1ccc2nc(S(=O)(=O)NC(=O)C3(C)CCN3C(=O)c3cc(C)n(C)n3)sc2c1 (stereo unspecified) | 0.6 | -1.7 | 1.1 | -1.1 | 2.9 | 1.1
COc1ccc(CCNCc2ccc(-c3ccccc3)cc2)cc1OC | 8.9 | -10.6 | 34.4* | 7.0 | -6.8 | 5.8
CCCCCCCCCCCCCCCC[n+]1ccc(C(N)=O)cc1 | -2.7 | -20.9 | 0.7 | 11.8 | 14.3 | -12.7
C[n+]1cccc(NC(=O)c2ccccc2)c1 | 0.9 | 8.3 | 1.8 | -6.8 | -8.1 | 8.6
O=C(COC(=O)C1=COCCO1)NC1CCCCC1 | 2.5 | 4.2 | 0.2 | -3.2 | -0.8 | 7.0
N#CCCn1cc(/C=N/O)c(-c2cccc([N+](=O)[O-])c2)n1 | -10.5 | 3.7 | 0.8 | 8.2 | 46.8* | -15.4
CCC(C)(NC(=O)c1ccccc1)C(=O)O (stereo unspecified) | -2.2 | 31.5* | 0.7 | 21.9 | -1.8 | 9.4
Oc1cnn(-c2ccccc2)c1 | -2.9 | 30.9* | 1.5 | 11.7 | 13.1 | 3.4
O=C(NCCCN1CCOCC1)C(=O)NCc1ccccc1Cl | -0.8 | 4.0 | 0.5 | -2.7 | 10.8 | 1.5
C(=C\c1ccccc1)/CN1CCN(C(c2cccc3ccccc23)c2nnnn2C2CCCC2)CC1 (stereo unspecified) | -6.2 | -15.6 | 1.3 | 96.5* | 98.8* | -22.2
COC(=O)c1cccc(C(=O)N2CCCC(CCC(=O)N(C)CCc3ccccn3)C2)c1 (stereo unspecified) | -4.6 | 8.7 | 1.0 | -2.5 | -2.2 | -4.6
CCOC(=O)C1=CCC(c2ccccc2)N(S(=O)(=O)c2ccc(C)cc2)[C@H]1CC (stereo partly specified) | -1.9 | -6.7 | -0.6 | 1.8 | 5.1 | -3.0
O=C(Nc1cccc(NC(=O)c2ccc(-c3cccc(Br)c3)o2)c1)c1ccco1 | 2.0 | -16.5 | 11.7 | 33.5* | 18.9 | -10.2
CCOC(=O)[C@]12CCC=C1N(Cc1ccc3c(c1)OCO3)C(=O)[C@H](CC(=O)NCCc1ccccc1OC)C2 | -2.9 | -5.1 | 1.2 | -6.6 | -0.6 | -11.4
Cc1cc(NC(=O)CSc2nnc3ccccn23)no1 | -0.2 | -4.1 | 1.3 | 2.2 | 1.8 | 3.0

Screens as filed in PubChem.
